Experimental data from ChEMBL document CHEMBL1255465, “Persistence of uropathogenic Escherichia coli in the face of multiple antibiotics” (Antimicrob Agents Chemother, 2010).
Calls of active or inactive are those of the source. The rule behind the calls is not given here.

Legend:
[1] = system: Escherichia coli; assay: Antibacterial activity against uropathogenic Escherichia coli UTI89 infected in human 5637 cells assessed as decrease in intracellular bacterial level at 700 to 1000 ug/ml after 12 hrs by serial dilution method; type: functional, organism-based
How it was run: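 Confluent 5637 monolayers in triplicate infected with UTI89 (24-h static LB culture, type 1 pili) at MOI ~15 and spun 600 × g for 5 min. After 2 h: gentamicin 100 μg/ml for 2 h, then 10 μg/ml for 14 h. Then 12 h with drug at two concentrations. Cells lysed in 0.4% Triton X-100 and plated on LB agar. Titers expressed relative to 800 μg/ml gentamicin. ≥3 independent assays.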

[2] = system: Escherichia coli; assay: Antibacterial activity against uropathogenic Escherichia coli UTI89 infected in CBA/J mouse assessed as decrease in bacterial load in bladder at 1 mg/kg, po administered on day 3 postinfection daily for 3 days measured on day 9 post-inoculation; type: functional, organism-based; design: dose 1 mg/kg; settings: Urinary bladder
How it was run: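 Female CBA/J mice, 7–8 weeks old, inoculated transurethrally with ~10^7 CFU UTI89 (24-h static LB culture) in 50 μl PBS. From day 3, one oral gavage daily for 3 days, 50 μl; controls given water. On day 9, bladders homogenized in PBS with 0.025% Triton X-100 and plated on LB agar for CFU. 11 mice from two experiments; Mann-Whitney U test.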

[3] = Drug level in Escherichia coli UTI89-infected CBA/J mouse urine at 1 mg/kg, po after 2 hrs; type: ADME, organism-based; design: dose 1 mg/kg, route oral; settings: in vivo
How it was run: (§1)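 Urine collected by gentle bladder pressure 2 h after oral dosing of UTI89-infected CBA/J mice. 10 μl spotted on 7-mm filter discs, placed on fresh UTI89 lawns on LB agar. Clearance diameter measured after 24 h at 37°C. Urine drug level calculated from standard curves of discs holding known antibiotic concentrations.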

[4] = system: Escherichia coli; assay: Antibacterial activity against uropathogenic Escherichia coli UTI89 infected in CBA/J mouse assessed as decrease in bacterial invasion into layers of urothelium at 1 mg/kg, po administered on day 3 postinfection daily for 3 days measured on day 9 post-inoculation; type: functional, organism-based; design: dose 1 mg/kg
[5] = system: Escherichia coli; assay: Antibacterial activity against uropathogenic Escherichia coli UTI89 isolated from urine samples of infected CBA/J mouse after 24 hrs by disk diffusion assay; type: functional, organism-based; how it was run: as §1
[6] = system: Escherichia coli; assay: Antibacterial activity against uropathogenic Escherichia coli UTI89 assessed as inhibition of biofilm formation after 24 hrs by microtiterplate-based assay; type: functional, organism-based
How it was run: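 Biofilms of UTI89 formed for 48 h at 37°C without shaking in M9 (1:100 inoculum, triplicate wells). Fresh M9 ± drug (higher of two tested concentrations) then added for 24 h. Biomass stained with 0.1% crystal violet, solubilized in DMSO, read at A562, and expressed relative to untreated controls. Three independent experiments.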

[7] = system: Escherichia coli; assay: Antibacterial activity against uropathogenic Escherichia coli UTI89 infected in CBA/J mouse assessed as decrease in bacterial invasion into layers of urothelium at 1 mg/kg, po administered on day 3 postinfection daily for 3 days measured on day 9 post-inoculation in presence of Triton X-100; type: functional, organism-based; design: dose 1 mg/kg
[8] = system: 5637; assay: Cytotoxicity against human 5637 cells assessed as mild induction of cell death by trypan blue exclusion assay; type: cell-based
How it was run: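 Integrity of 5637 cells after drug treatment assessed by 0.4% trypan blue exclusion, following a standard protocol.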

[9] = system: 5637; assay: Cytotoxicity against human 5637 cells assessed as mild induction of cell death by LDH release assay; type: cell-based
[10] = system: Escherichia coli; assay: Antibacterial activity against uropathogenic Escherichia coli UTI89 assessed as degradation of preexisting biofilm after 24 hrs by microscopy; type: functional, organism-based
How it was run: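 UTI89 diluted 1:100 into M9 medium and grown statically 48 h at 37°C in microtiter wells. Nonadherent cells removed, fresh M9 ± drug added for 24 h, using the higher of two tested concentrations. Viable bacteria in biofilms visualized by Live/Dead BacLight staining and microscopy.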

Q: Which results are given for `C[C@@H]1O[C@@H]1P(=O)(O)O` [FOSFOMYCIN]?
A: inhibition [1]: Active; inhibition [2]: inactive; Drug uptake [3]: 4 µg/mL; inhibition [4]: inactive; Activity [5]: Active; Biofilm inhibition activity [6]: Active; inhibition [7]: Active; Activity [8]: Toxic; Activity [9]: Toxic; Activity [10]: Active
